Source: ChEMBL document CHEMBL1125707, “Dexamethasone 21-(beta-isothiocyanatoethyl) thioether: a new affinity label for glucocorticoid receptors” (J Med Chem, 1991)

Key:
[1] = target: Glucocorticoid receptor (Rattus norvegicus) (UniProt P06536); settings: filed as partial agonist
[2] = target: T1, Glucocorticoid receptor (Rattus norvegicus) (UniProt P06536); experiment: Relative affinity [Ka compound/Ka Dex] for glucocorticoid receptors in whole-cell competition assay
T1 sequence (whole entry): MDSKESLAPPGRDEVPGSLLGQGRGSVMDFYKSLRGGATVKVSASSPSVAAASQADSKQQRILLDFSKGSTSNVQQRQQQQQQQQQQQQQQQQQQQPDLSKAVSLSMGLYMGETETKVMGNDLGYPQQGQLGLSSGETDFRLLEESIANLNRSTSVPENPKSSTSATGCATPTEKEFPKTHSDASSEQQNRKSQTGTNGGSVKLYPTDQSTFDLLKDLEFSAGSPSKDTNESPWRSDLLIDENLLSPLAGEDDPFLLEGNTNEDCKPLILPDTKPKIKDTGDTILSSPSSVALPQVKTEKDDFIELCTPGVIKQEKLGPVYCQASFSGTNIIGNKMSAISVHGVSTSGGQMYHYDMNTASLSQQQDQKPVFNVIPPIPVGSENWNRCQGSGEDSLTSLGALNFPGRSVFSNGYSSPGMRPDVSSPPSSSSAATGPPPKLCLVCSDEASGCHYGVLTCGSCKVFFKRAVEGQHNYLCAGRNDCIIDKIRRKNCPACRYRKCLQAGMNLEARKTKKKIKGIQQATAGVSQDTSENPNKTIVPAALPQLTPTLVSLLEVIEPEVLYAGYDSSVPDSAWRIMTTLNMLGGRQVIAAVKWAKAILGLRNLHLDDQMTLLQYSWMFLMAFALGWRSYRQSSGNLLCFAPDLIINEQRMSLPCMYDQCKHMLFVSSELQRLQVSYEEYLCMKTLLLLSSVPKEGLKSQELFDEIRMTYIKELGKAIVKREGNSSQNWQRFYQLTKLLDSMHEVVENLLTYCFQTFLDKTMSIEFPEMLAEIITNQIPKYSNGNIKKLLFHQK
Summary of the method: (§1)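 Competition with [3H]Dex for glucocorticoid receptors, in HTC cell cytosol (0 °C) or in intact HTC cells (30 min, 37 °C). Relative affinity is the ratio of Dex to steroid concentrations giving 50% inhibition of [3H]Dex binding, corrected by the Rodbard method for partial receptor occupancy by uncompeted [3H]Dex. Averages of 2–4 experiments.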

[3] = target: T1, Glucocorticoid receptor (Rattus norvegicus); experiment: Relative affinity [Ka compound/Ka Dex] for glucocorticoid receptors in cell-free competition assay
Summary of the method: as §1

[4] = target: T1, Glucocorticoid receptor (Rattus norvegicus); experiment: Dex-NCS incubation on the subsequent inhibition of exchange binding with [3H]dexamethasone measured at pH 8.8 at 1h.; settings: concentration not given here
Summary of the method: (§2)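 Crude HTC cytosol receptors in TAPS buffer were preincubated 3 h at 0 °C with Dex-NCS (290 or 580 nM) or cortisol (60 or 120 nM). Activated charcoal then removed free steroid and inactivated steroid-free receptors. Cytosol was adjusted to 1.9×10^-8 M [3H]Dex ± 575-fold unlabeled Dex and incubated for the stated times at 0 °C, final pH 8.8 or 7.6. Bound steroid was charcoal-separated; specific = total − nonspecific. Cortisol preincubation defined exchangeable binding. Run in duplicate; mean (SD, n).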

[5] = target: T1, Glucocorticoid receptor (Rattus norvegicus); experiment: Dex-NCS incubation on the subsequent inhibition of exchange binding with [3H]dexamethasone measured at pH 8.8 at 3h.; settings: concentration not given here
Summary of the method: as §2

[6] = target: T1, Glucocorticoid receptor (Rattus norvegicus); experiment: Dex-NCS incubation on the subsequent inhibition of exchange binding with [3H]dexamethasone measured at pH 8.8 at 5h.; settings: concentration not given here
Summary of the method: as §2

[7] = target: T1, Glucocorticoid receptor (Rattus norvegicus); experiment: Dex-NCS incubation on the subsequent inhibition of exchange binding with [3H]Dexamethasone measured at pH 7.6 at 20h.; settings: concentration not given here
Summary of the method: as §2

[8] = target: T1, Glucocorticoid receptor (Rattus norvegicus); experiment: Dex-NCS incubation on the subsequent inhibition of exchange binding with [3H]dexamethasone measured at pH 7.6 at 3h.; settings: concentration not given here
Summary of the method: as §2

[9] = target: T1, Glucocorticoid receptor (Rattus norvegicus); experiment: Dex-NCS incubation on the subsequent inhibition of exchange binding with [3H]dexamethasone measured at pH 7.6 at 1h.; settings: concentration not given here
Summary of the method: as §2

[10] = target: T1, Glucocorticoid receptor (Rattus norvegicus); experiment: Dex-NCS incubation on the subsequent inhibition of exchange binding with [3H]dexamethasone measured at pH 7.6 at 5h.; settings: concentration not given here
Summary of the method: as §2

Structure (SMILES) | Agonist [1] | Relative affinity [2] | Relative affinity [3] | inhibition [4] | inhibition [5] | inhibition [6] | inhibition [7] | inhibition [8] | inhibition [9] | inhibition [10]
C[C@@H]1CC2C3CCC4=CC(=O)C=C[C@]4(C)[C@@]3(F)[C@@H](O)C[C@]2(C)[C@@]1(O)C(=O)CBr (some centres not stated) | Partial agonist | 0.063 | 0.021 |  |  |  |  |  |  | 
C[C@@H]1CC2C3CCC4=CC(=O)C=C[C@]4(C)[C@@]3(F)[C@@H](O)C[C@]2(C)[C@@]1(O)C(=O)CSCCN=C=S (some centres not stated) |  |  |  | 43.8% | 37% | 34.1% | 45.7% | 60.5% | 63.2% | 56.6%
C[C@@H]1CC2C3CCC4=CC(=O)C=C[C@]4(C)[C@@]3(F)[C@@H](O)C[C@]2(C)[C@@]1(O)C(=O)COC(=O)c1c(C(F)(F)F)cccc1C(F)(F)F (some centres not stated) |  | 0.0087 | 0.079 |  |  |  |  |  |  | 
